We go through nine compounds from PMC9845116 (Saudi Pharmaceutical Journal : SPJ, 2022).

Where two headings read alike, the source gives them in different places.

Holding throughout (type): cell-based
Series [1] deals with Hela cells. In words: Colony formation assay, Hela. To be noted: 0.5 mM (so in the source), vs 5-Fu 5 μM. Put shortly: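 HeLa cells were seeded at 1500 per well in six-well plates and grown 48 h in regular medium. Cells were exposed to test compound or 5-Fu (positive control) at indicated concentrations for 7 days. They were then PBS-washed, fixed with paraformaldehyde 30 min, stained with crystal violet 30 min, and photographed. Clone formation rate was quantified; mean ± SD of three separate experiments.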

A further series concerns HepG2. In words: MTT cell viability assay, HepG2. To be noted: for IC50: Homo sapiens, HepG2, 48 h, read-out: IC50(μM) HepG2. Background: Tetrazolium dyes change colour on reduction, which living cells bring about.
For series [2], the system named is Hela cells. Put plainly: Annexin V-FITC/PI apoptosis assay. To be noted: 24 h (control 14.06 %).
The subject of series [3] is Hela cells. Put plainly: Hoechst 33,258 staining assay. To be noted: increasing concentration 0.5-4 μM, 24 h. The essentials: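 HeLa cells seeded at 1 × 10^4/well in twelve-well plates and grown 24 h in regular medium. Treated 24 h with test compound (0, 0.5, 1, 2, 4 μM) or 5-Fu (5.0 μM). Washed twice with PBS, stained with Hoechst 33,258 for 30 min in the incubator, washed, then imaged by fluorescence microscopy for apoptotic nuclear and cell morphology.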

Series [4] has as its system human liver cell line L-O2. In words: Cytotoxic activity on human liver cells. The essentials: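 L-02 cells were grown in DMEM with 10 % FBS and 1 % penicillin–streptomycin at 37 °C, 5 % CO2, then seeded at 2 × 10^4 cells per well in 96-well plates. Test compounds were made as 20 mM DMSO stocks and applied at various concentrations for 48 h. MTT (5 mg/mL stock in PBS) was added for 4 h at 37 °C in the dark. Formazan was dissolved in DMSO and read at 490 nm; triplicate experiments.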

Another series relates to Hela. In words: MTT cell viability assay, Hela. The note with it: for IC50: 48 h.
A further series relates to MCF-7. Put plainly: MTT cell viability assay, MCF-7.
A further series deals with A549. In words: MTT cell viability assay, A549. To be noted: for IC50: Homo sapiens, A549, 48 h, read-out: IC50(μM) A549.
The next series concerns MCF-7 cells. Put plainly: Colony formation assay, MCF-7. To be noted: 0.5 mM (so in the source), vs 5-Fu 5 μM. The essentials: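 MCF-7 cells grown in DMEM with 10 % FBS and 1 % penicillin–streptomycin at 37 °C, 5 % CO2. Seeded at 1500 cells/well in six-well plates, grown 48 h, then exposed to test compound or 5-Fu for 7 days. Washed with PBS, fixed with paraformaldehyde for 30 min, stained with crystal violet for 30 min, photographed. Clone formation rate quantified; mean ± SD of three separate experiments.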

Where [5] appears, read: Homo sapiens, HeLa, read-out: IC50(μM) Hela, MTT, 48 h, Hela.
The mark [6] stands for this setting: Homo sapiens, MCF7, 48 h, read-out: IC50(μM) MCF-7, MTT, 48 h, MCF-7.

Usually IC50 stands for the midpoint of a concentration-inhibition curve. Take `COc1cc(OC)c(C(=O)/C=C/c2ccc(Br)cn2)c(OC)c1` [B3, (E)-3-(5-bromopyridin-2-yl)-1-(2,4,6-trimethoxyphenyl)prop-2-en-1-one]: in the series with Hela cells [1], the “colony formation, Hela” value is “slightly better than the positive control”. For the same compound, the IC50 is 5.81 ± 0.37 µM in the series with HepG2; 3.2 µM with Hela (setting [5]); 3.2 ± 0.21 µM in the series with Hela (read-out: IC50(μM) Hela, MTT, Hela); 3.85 µM in the series on MCF-7 (setting [6]); 3.85 ± 0.28 µM in the series on MCF-7 (read-out: IC50(μM) MCF-7, MTT, 48 h, MCF-7); 5.19 ± 0.23 µM with A549. Moreover, in the series with HepG2 (MTT at 24 h, 48 h and 72 h), the “inhibitory effect on cell viability over time, HepG2” value is recorded as “excellent inhibitory effect”. In addition, the apoptosis index in the series on Hela cells [2] (0.5 μM) is recorded as 16.78%; with Hela cells [2] (1 μM), 26.41%; with Hela cells [2] (2 μM), 30.95%; with Hela cells [2] (4 μM), 39.8%. In addition, the “morphological changes of Hela cells” value in the series with Hela cells [3] is “cells shrinkage, nuclear division and formation of apoptotic bodies”. Besides, the “toxicity on normal cells” value in series [4] is on record as “low toxicity to normal cells”. Moreover, the “fold potency than 5-fluorocrail, Hela” value in the series with Hela (Hela cells, vs 5-Fu) is reported as “over 10 fold”. In the series on Hela (MTT at 24 h, 48 h and 72 h), the “inhibitory effect on cell viability over time, Hela” value is “excellent inhibitory effect”. Further, the “fold potency than 5-fluorocrail, MCF-7” value with MCF-7 (MCF-7 cells, vs 5-Fu) is reported as “over 10 fold”. Also, the “inhibitory effect on cell viability over time, MCF-7” value with MCF-7 (MTT at 24 h, 48 h and 72 h) is given as “excellent inhibitory effect”. Besides, the “inhibitory effect on cell viability over time, A549” value in the series on A549 (MTT at 24 h, 48 h and 72 h) is recorded as “excellent inhibitory effect”. For the same compound, in the series with MCF-7 cells, the “colony formation, MCF-7” value is “slightly better than the positive control”.

In the case of `COc1cc(OC)c(C(=O)/C=C/c2ccc(OCC3CCCCC3)cc2)c(OC)c1` [C3, (E)-3-(4-(cyclohexylmethoxy)phenyl)-1-(2,4,6-trimethoxyphenyl)prop-2-en-1-one], the IC50 in the series on HepG2, in the series with Hela (setting [5]), in the series with MCF-7 (setting [6]) and with A549 was more than 100 µM in each case.

As to `O=c1[nH]cc(F)c(=O)[nH]1` [5-Fu, 5-fluorouracil, reference compound], the IC50 came to 45.4 ± 1.35 µM in the series on HepG2, 43.8 ± 1.53 µM in the series with Hela (setting [5]), 55.2 ± 1.92 µM in the series on MCF-7 (setting [6]) and 43.5 ± 1.22 µM in the series with A549.

As to `COc1cc(OC)c(C(=O)/C=C/c2cc3cc(C)ccc3[nH]c2=O)c(OC)c1` [B15, (E)-6-methyl-3-(3-oxo-3-(2,4,6-trimethoxyphenyl)prop-1-en-1-yl)quinolin-2(1H)-one], the IC50 with HepG2 came to 18 ± 0.62 µM; in the series with Hela (setting [5]) it was 4.91 ± 0.3 µM; in the series with MCF-7 (setting [6]) it was 16 ± 0.56 µM; in the series with A549, 20.4 ± 0.67 µM.

As to `COc1cc(OC)c(C(=O)/C=C/c2cccc(Br)n2)c(OC)c1` [B2, (E)-3-(6-bromopyridin-2-yl)-1-(2,4,6-trimethoxyphenyl)prop-2-en-1-one], the IC50 in the series with HepG2 was 7.12 ± 0.42 µM; with Hela (setting [5]) it was 6.48 ± 0.33 µM; with MCF-7 (setting [6]) it was 7.83 ± 0.45 µM; in the series on A549 it was 9.36 ± 0.72 µM.

For the compound `COc1cc(OC)c(C(=O)/C=C/c2ccc(-c3ccccc3)cc2)c(OC)c1` [B12, (E)-3-([1,1′-biphenyl]-4-yl)-1-(2,4,6-trimethoxyphenyl)prop-2-en-1-one], the IC50 amounted to 38.1 ± 1.45 µM with HepG2, 46.3 ± 1.07 µM in the series on Hela (setting [5]), 51.6 ± 1.23 µM in the series on MCF-7 (setting [6]) and 44.5 ± 1.05 µM with A549.

`COc1cc(OC)c(C(=O)/C=C/c2ccc(OCc3ccc(Br)cc3)cc2)c(OC)c1` [C5, (E)-3-(4-((4-bromobenzyl)oxy)phenyl)-1-(2,4,6-trimethoxyphenyl)prop-2-en-1-one]: the IC50 in the series with HepG2, with Hela (setting [5]), in the series with MCF-7 (setting [6]) and with A549 was more than 100 µM in each case.

Turning to `COc1cc(OC)c(C(=O)/C=C/c2ccc(OCc3ccc4ccccc4c3)cc2)c(OC)c1` [C8, (E)-3-(4-(naphthalen-2-ylmethoxy)phenyl)-1-(2,4,6-trimethoxyphenyl)prop-2-en-1-one], the IC50 in the series on HepG2, with Hela (setting [5]), in the series with MCF-7 (setting [6]) and with A549 was more than 100 µM each time.

Consider `COc1cc(OC)c(C(=O)/C=C/c2ccccc2)c(OC)c1` [A7, (E)-3-phenyl-1-(2,4,6-trimethoxyphenyl)prop-2-en-1-one], for which the IC50 is 47.1 ± 1.42 µM in the series on HepG2, 46.5 ± 1.33 µM in the series on Hela (setting [5]), 57.8 ± 1.45 µM in the series with MCF-7 (setting [6]) and 59.4 ± 1.72 µM in the series with A549.
